# Most compounds without a hit are left out; they make up all but 2.6% or so of the library.
# Ecoli rRNA inh: selective bacterial rRNA inhibition in E. coli; E. coli WT GFP vs humanized-ribosome RFP mutants, fluorescence, 24 h; stronger effect = lower value; DMSO median 0, no signal -100; GFP signal change (wild-type ribosome), % (no concentration beside the values); 350,000 tested, 1.6% active;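 active means significant combined selectivity score with lowered wild-type GFP, culture density cut under 30%, mutant RFP and density less affected; inactive means any of these conditions unmet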
# XiGFP reactiv: activators of X-chromosome reactivation in mouse fibroblasts; XiGFP mouse fibroblasts, % GFP-positive cells imaging, 3 d; cells co-treated with 5-aza-dC sensitizer; scaled so ellipticine positive control = 100%; activation, % at 7.58 µM; 360,000 tested, 0.055% active; AID 743238;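 active means mean normalized replicate activation at least 10% and every replicate at or above 10%; inconclusive means only one of the two criteria met; inactive means mean below 10% and not all replicates reach 10%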;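 further: 0% = median of on-plate neutral control wells and 100% = ellipticine 6 µM median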
#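 Schedule: 3 d treatment, 15 min room-temperature fixation; system: 68-5-11 XiGFP fibroblast line; buffer or medium: DMEM plus 5-aza-dC sensitizer; control set: ellipticine 6 µM positive control; compound: one concentration, pinned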
# dFosB activator: mouse delta FosB homodimer activation | purified delta FosB, TAMRA-CDK5 oligo fluorescence polarization; percent of positive-control signal above neutral wells | P13346 | 340,000 tested, 0.99% active | activation, % at 25 µM;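 active means mean activation above about 17%, with every replicate also reaching it, limit read from the data, passing the limit was not always enough; inconclusive means only one of the two conditions met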
# PvdQ inh: blocks Pseudomonas aeruginosa PvdQ acylase activity | purified PvdQ acylase, fluorescence plate reader | inhibition, % at 10 µM | 340,000 tested, 0.063% active; in the data active means inhibition above about 30%, passing the limit was not always enough; inconclusive means no clear call, values can overlap the other calls;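 further: 0% = vehicle neutral wells and 100% = reference inhibitor wells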
# SR-BI HDL uptake: inhibitors of mouse SR-BI mediated HDL lipid uptake; ldlA[mSR-BI] CHO cells, DiI-HDL uptake fluorescence, 3 h; inhibition, % at 12.5 µM; 320,000 tested, 0.96% active; AID 488896;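 active means mean replicate inhibition of at least 70% and a set share of replicates each scoring 70 or more; inconclusive means meets just one of the two criteria; inactive means fails both criteria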;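 further: 0% = median of neutral control wells and 100% = median of positive control wells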
# Target sequence (Q61009 whole entry, looked up): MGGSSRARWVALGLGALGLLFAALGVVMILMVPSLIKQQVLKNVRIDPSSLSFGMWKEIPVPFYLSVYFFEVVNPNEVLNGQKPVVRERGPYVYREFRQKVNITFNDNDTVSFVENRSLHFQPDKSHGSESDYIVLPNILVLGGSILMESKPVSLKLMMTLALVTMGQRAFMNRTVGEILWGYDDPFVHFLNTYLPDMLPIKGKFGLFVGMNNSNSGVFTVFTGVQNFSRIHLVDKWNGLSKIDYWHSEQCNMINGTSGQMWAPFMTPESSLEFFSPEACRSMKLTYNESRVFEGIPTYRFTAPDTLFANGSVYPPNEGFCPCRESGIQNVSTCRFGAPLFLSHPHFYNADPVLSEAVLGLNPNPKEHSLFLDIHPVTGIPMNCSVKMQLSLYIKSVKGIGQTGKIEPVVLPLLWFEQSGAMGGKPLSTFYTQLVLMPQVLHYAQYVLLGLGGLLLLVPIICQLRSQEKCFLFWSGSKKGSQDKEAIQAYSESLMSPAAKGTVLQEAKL
# SR-BI uptake up: SR-BI HDL lipid transfer activation | CHO ldlA[mSR-BI] cells, DiI-HDL uptake fluorescence, 3 h; 100 = double the neutral-control signal | activation, % at 12.5 µM | 320,000 tested, 0.096% active | AID 504775;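 active means mean replicate activation of at least 60% and every replicate at or above 60%; inconclusive means mean or all-replicate condition met, but not both; inactive means mean below 60% and not all replicates reaching 60%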;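 further: 0% = median plate neutral-control signal and 100% = twice that signal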
#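 Test system: SR-BI-overexpressing, LDLR-lacking CHO cells. Measured by: DiI fluorescence, bottom read. Medium: Ham's F12 with 0.5% BSA, HEPES 25 mM, pH 7.4. Timing: 3 h uptake period with compound, 37 °C.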
# Starred values were filed as active, the others as inactive; ? = inconclusive; · = no result given.
SMILES,Ecoli rRNA inh,XiGFP reactiv,dFosB activator,PvdQ inh,SR-BI HDL uptake,SR-BI uptake up
C1=C(CCNCC2CCCCC2)CCCC1,·,·,-2,-8,22,-22
Cc1cccc(Nc2nc(N)c([N+](=O)[O-])c(N3CCOCC3)n2)c1,-24*,0,-10,8,-15,15
O=c1cc(Cn2ccnc2)c2cc(O)ccc2o1,3,0,-2,-14,78*,-78
NC(=O)c1ncn([C@@H]2O[C@H](C(=O)N[C@H](Cc3c[nH]c4ccccc34)C(=O)NCC(=O)N3CCCCC3)[C@@H](O)[C@H]2O)n1,20,0,·,·,·,·
NC(=S)N/N=C/c1ccc(-c2cccc([N+](=O)[O-])c2)o1,·,·,-14,-15,78*,-78
O=C(NCc1ccccc1)C(c1cccc2ccccc12)n1c(=O)c(-c2cc3ccccc3[nH]2)nc2ccccc21 (configuration not stated),13,0,·,·,·,·
CC(C)=CC(=O)OCc1cc([N+](=O)[O-])cc2c1OCOC2,-16*,0,-9,-7,30,-30
Cc1nc(C(=O)NC2CCCCC2)sc1C1(C)CC(c2cccc([N+](=O)[O-])c2)=NO1 (configuration not stated),5,0,-8,-8,76*,-76
CCOc1ccc2oc(C(=O)NNC(=O)c3ccccc3O)c(C)c2c1,-12,0,16,-9,131*,-131
CCc1cccc(NC(=O)CCc2nc3sc4c(c3c(=O)[nH]2)CCCC4)c1,-1,0,-11,-12,-10,10
CCOc1ccccc1NC(=O)NNS(=O)(=O)c1cc(C)ccc1C,-21,0,-17,0,19,-19
CCOc1cc(/C=N/N=C(N)N)ccc1OCc1ccc(Cl)cc1,-33,0,56*,-8,-14,14
COc1ccc(C)cc1NC(=O)CCc1c(C)nn(-c2ccc(N3CCCCC3)nn2)c1C,9,0,-7,-13,71*,-71
COCC#Cc1cnc2c(c1)C(=O)N([C@@H](C)CO)C[C@H](C)[C@@H](CN(C)C(=O)Cc1ccccc1)O2,3,-1,·,·,·,·
CCOC(=O)[C@@H]1[C@H]2COc3cc(OC)ccc3[C@H]2N2C(=O)N(c3ccc(Br)cc3)C(=O)[C@]12C,0,0,-3,-11,5,-5
Cc1cccc2cc(C#N)c(SCC(=O)N3CC(=O)Nc4ccccc43)nc12,·,·,-2,-12,-2,2
COc1ccccc1-c1c(C(F)(F)F)oc2cc(OS(C)(=O)=O)ccc2c1=O,-26*,0,-10,0,-13,13
CCC1NC(=O)c2ccccc2N1c1cccc(Cl)c1 (configuration not stated),-45*,0,3,-1,-5,5
Cc1ccc(S(=O)(=O)N(C)c2ccc(OC(=O)CN3C(=O)NC4(CCCC4)C3=O)cc2)cc1,2,0,-10,-7,-17,17
Cc1ccc(C2=C(O)c3ccccc3C(=O)C2=O)cc1,-9,0,-8,-7,-34,34
CN(C)/C=C1\C(=O)N(c2ccc(Cl)c(Cl)c2)CS1(=O)=O,·,0,-2,-6,-16,16
CCOC(=O)N1CCN(C(=S)NC(=O)c2ccc(Br)cc2)CC1,2,0,-3,0,-2,2
O=C(Nc1ccc(Cl)c(Cl)c1)N[C@@H]1CC[C@H](CCn2cc(C3CCCCC3)nn2)O[C@H]1CO,-46*,-1,·,·,·,·
O=C(COc1ccccc1)N/N=C/c1ccc([N+](=O)[O-])o1,12,0,0,-15,-6,6
O=C(c1nc2ccccn2c1CN1CCCC(O)C1)N1CCN(C2CCCCC2)CC1 (configuration not stated),10,0,-4,6,-43,43
Cc1ccc(S(=O)(=O)NC(=O)C2(C)CCN2C(=O)Cc2ccc(-c3ccccc3)cc2)cc1 (configuration not stated),-34*,0,·,·,·,·
c1ccc(-c2csc3ncnc(NCc4ccccn4)c23)cc1,·,0,-13,-10,21,-21
CCN(CC)S(=O)(=O)c1ccc(O)c(C(=O)OCC(=O)NC23CC4CC(CC(C4)C2)C3)c1,-21*,0,1,-2,-22,22
COc1ccc(-c2cnc3c(-c4ccc(F)cc4)cnn3c2N)cc1,6,0,-11,-14,95*,-95
